The values that follow come from ChEMBL document CHEMBL1133744, “Synthesis and biological evaluation of bombesin constrained analogues” (J Med Chem, 2000).

Assay [1] is filed under the species Rattus norvegicus. As to the kind of experiment: Compound was tested for stimulating amylase secretion on rat pancreatic acini. The assay is classed as functional, organism-based. The essentials: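 Dispersed pancreatic acini from male Wistar rats (200-300 g), about 1 mg protein/mL, incubated 30 min at 37 °C in HEPES pH 7.4 buffer with 1% BSA; amylase by Phadebas method, expressed as % of maximal BN response. Antagonism: varying analogue with 1 nM BN. Duplicate incubations.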

Assay [2] is described as follows: Binding affinity against BN (bombesin) / GRP receptors in Swiss 3T3 cells. The assay is classed as cell-based, Mus musculus. The method in brief: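 Intact Swiss 3T3 cells (seeded 10⁵/well, 24 h in serum-free medium with 0.2% BSA) incubated 1 h at 22 °C in DMEM/0.2% BSA with 20 pM (3-[125I]iodotyrosyl15)GRP and varying compound; washed with cold PBS/0.2% BSA, NaOH-solubilized, radioactivity counted. Nonspecific binding with 10 μM BN. Duplicates, at least three separate trials.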

The target of assay [3] is Gastrin-releasing peptide receptor (Rattus norvegicus, UniProt P52500). As to the kind of experiment: In vitro binding affinity against bombesin / GRP receptors on rat pancreatic acini. The method in brief: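 Male Wistar rat dispersed pancreatic acini (about 1 mg/mL protein) incubated 60 min at 37 °C with 20 pM (3-[125I]iodotyrosyl15)GRP and varying analogue; pellet centrifuged at 10000g, washed twice, counted. Nonspecific binding with 10 μM unlabeled BN. Specific binding as %, mean ± SD of three experiments in duplicate.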

Assay [4] is described as follows: Compound was tested for stimulating [3H]-thymidine accumulation in Swiss 3T3 cells. The assay is classed as functional, cell-based. The settings on record: Mus musculus, NIH3T3, 24 h. The method in brief: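 Swiss 3T3 cells seeded 10⁵/well, 24 h in medium with 0.2% BSA without serum, then 24 h in DMEM/0.2% BSA; treated 24 h at 37 °C with varying analogue alone or with 10^-7 M BN, then 0.5 μCi [3H]thymidine for 2 h; TCA-precipitable radioactivity after NaOH solubilization. Agonism tested up to 10^-6 M.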

Sequence of Gastrin-releasing peptide receptor (P52500 whole entry): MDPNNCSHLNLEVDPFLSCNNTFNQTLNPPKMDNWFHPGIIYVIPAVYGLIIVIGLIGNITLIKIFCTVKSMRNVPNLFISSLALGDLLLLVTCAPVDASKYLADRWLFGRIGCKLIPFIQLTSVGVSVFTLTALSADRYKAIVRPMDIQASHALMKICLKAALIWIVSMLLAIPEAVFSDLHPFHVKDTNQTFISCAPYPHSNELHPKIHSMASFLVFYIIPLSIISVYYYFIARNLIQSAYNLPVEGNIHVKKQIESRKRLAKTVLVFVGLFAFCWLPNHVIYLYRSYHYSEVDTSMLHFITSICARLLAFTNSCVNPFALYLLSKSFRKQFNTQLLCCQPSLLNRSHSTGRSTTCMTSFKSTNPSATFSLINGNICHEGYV

For the compound `CC(C)C[C@H](NC(=O)[C@H](CC(C)C)NC(=O)[C@H](Cc1c[nH]cn1)NC(=O)CN1CCCC[C@H](NC(=O)[C@H](C)NC(=O)[C@H](Cc2c[nH]c3ccccc23)NC(=O)[C@H](CCC(N)=O)NC(=O)[C@H](N)Cc2ccccc2)C1=O)C(N)=O`, the EC50 was determined as 0.22 nM in assay [1] and 0.02 nM in assay [4]. The Ki stood at 1 nM in assay [2] and 1.7 nM in assay [3]. The compound `CC(C)C[C@H](NC(=O)[C@H](CC(C)C)NC(=O)[C@H](Cc1cnc[nH]1)NC(=O)c1ccccc1NC(=O)[C@H](C)NC(=O)[C@H](Cc1c[nH]c2ccccc12)NC(=O)[C@H](CCC(N)=O)NC(=O)[C@H](N)Cc1ccccc1)C(N)=O` displayed a Ki in assay [3] of 650 nM.

As to `CC(C)C[C@H](NC(=O)[C@H](CC(C)C)NC(=O)[C@H](Cc1c[nH]cn1)NC(=O)CN1C(=O)[C@@H](NC(=O)[C@H](C)NC(=O)[C@H](Cc2c[nH]c3ccccc23)NC(=O)[C@H](CCC(N)=O)NC(=O)[C@H](N)Cc2ccccc2)N=C(c2ccccc2)c2ccccc21)C(N)=O`, the affinity in assay [3] corresponds to a Ki of 500 nM.

Turning to `CC(C)C[C@H](NC(=O)[C@H](CC(C)C)NC(=O)[C@H](Cc1c[nH]cn1)NC(=O)CNC(=O)[C@@H](NC(=O)[C@H](C)NC(=O)[C@H](Cc1c[nH]c2ccccc12)NC(=O)[C@H](CCC(N)=O)NC(=O)C(N)Cc1ccccc1)C(C)C)C(N)=O` (stereo in doubt) [listing 1 of 3 here], the EC50 came out at 0.03 nM in assay [1] and 0.08 nM in assay [4]. Compound `CC(C)C[C@H](NC(=O)[C@H](CC(C)C)NC(=O)[C@H](Cc1cnc[nH]1)NC(=O)CN1CC[C@H](NC(=O)[C@H](C)NC(=O)[C@H](Cc2c[nH]c3ccccc23)NC(=O)[C@H](CCC(N)=O)NC(=O)[C@H](N)Cc2ccccc2)C1=O)C(N)=O` displayed a Ki in assay [3] of 225 nM.

As for `COC(=O)[C@H](CC(C)C)NC(=O)[C@H](Cc1c[nH]cn1)NC(=O)CN1CCCC[C@H](NC(=O)[C@H](C)NC(=O)[C@H](Cc2c[nH]c3ccccc23)NC(=O)[C@H](CCC(N)=O)NC(=O)[C@H](N)Cc2ccccc2)C1=O`, the Ki stood at 2 nM in assay [2] and 5.2 nM in assay [3]. `CCCCC(O)[C@@H](CC(C)C)NC(=O)[C@H](Cc1c[nH]cn1)NC(=O)CN1CCCC[C@H](NC(=O)[C@H](C)NC(=O)[C@H](Cc2c[nH]c3ccccc23)NC(=O)[C@H](CCC(N)=O)NC(=O)CCc2ccc(O)cc2)C1=O` (some centres undefined): the Ki in assay [2] amounted to 0.8 nM; in assay [3], 3.8 nM. Take `CC(C)C[C@H](NC(=O)[C@H](CC(C)C)NC(=O)[C@H](Cc1c[nH]cn1)NC(=O)CNC(=O)[C@@H](NC(=O)[C@H](C)NC(=O)[C@H](Cc1c[nH]c2ccccc12)NC(=O)[C@H](CCC(N)=O)NC(=O)C(N)Cc1ccccc1)C(C)C)C(N)=O` (stereo in doubt) [listing 2 of 3 here]: the Ki in assay [3] turned out to be 3.2 nM. As for `COC(=O)[C@H](CC(C)C)NC(=O)[C@H](Cc1c[nH]cn1)NC(=O)CN1CCCC[C@H](NC(=O)[C@H](C)NC(=O)[C@H](Cc2c[nH]c3ccccc23)NC(=O)[C@H](CCC(N)=O)NC(=O)CCc2ccc(O)cc2)C1=O`, the Ki in assay [2] worked out at 1.2 nM; in assay [3] it was 3.1 nM.

With `CC(C)C[C@H](NC(=O)[C@H](CC(C)C)NC(=O)[C@H](Cc1cnc[nH]1)NC(=O)c1ccc(NC(=O)[C@H](C)NC(=O)[C@H](Cc2c[nH]c3ccccc23)NC(=O)[C@H](CCC(N)=O)NC(=O)[C@H](N)Cc2ccccc2)cc1)C(N)=O`, the affinity in assay [3] corresponds to a Ki of 2250 nM. That is a single-digit micromolar value. With `CC(C)C[C@@H](NC(=O)[C@H](Cc1c[nH]cn1)NC(=O)CN1CCCC[C@H](NC(=O)[C@H](C)NC(=O)[C@H](Cc2c[nH]c3ccccc23)NC(=O)[C@H](CCC(N)=O)NC(=O)CCc2ccc(O)cc2)C1=O)C(=O)NO`, the Ki in assay [2] came to 11 nM; in assay [3], 13 nM.

As to `CCCCC(O)[C@@H](CC(C)C)NC(=O)[C@H](Cc1c[nH]cn1)NC(=O)CN1CCCC[C@H](NC(=O)[C@H](C)NC(=O)[C@H](Cc2c[nH]c3ccccc23)NC(=O)[C@H](CCC(N)=O)NC(=O)[C@H](N)Cc2ccccc2)C1=O` (some centres undefined), the Ki in assay [2] is 2 nM; in assay [3], 9 nM. For the compound `CC(C)C[C@H](NC(=O)[C@H](CC(C)C)NC(=O)[C@H](Cc1cnc[nH]1)NC(=O)c1cccc(NC(=O)[C@H](C)NC(=O)[C@H](Cc2c[nH]c3ccccc23)NC(=O)[C@H](CCC(N)=O)NC(=O)[C@H](N)Cc2ccccc2)c1)C(N)=O`, the Ki in assay [3] was 300 nM. In other words, the sub-micromolar range.

`CC(C)C[C@@H](NC(=O)[C@H](Cc1c[nH]cn1)NC(=O)CN1CCCC[C@H](NC(=O)[C@H](C)NC(=O)[C@H](Cc2c[nH]c3ccccc23)NC(=O)[C@H](CCC(N)=O)NC(=O)[C@H](N)Cc2ccccc2)C1=O)C(=O)NO`: the Ki in assay [2] stood at 53 nM; in assay [3], 127 nM.

Take `CC(C)C[C@H](NC(=O)[C@H](CC(C)C)NC(=O)[C@H](Cc1c[nH]cn1)NC(=O)CN1CCCC[C@H](NC(=O)[C@H](C)NC(=O)[C@H](Cc2c[nH]c3ccccc23)NC(=O)[C@H](CCC(N)=O)NC(=O)CCc2ccc(O)cc2)C1=O)C(N)=O`: the EC50 in assay [1] was determined as 0.05 nM; in assay [4], 0.2 nM. Moreover, the results for the Ki in assay [2] and in assay [3] were 2 nM and 1.8 nM, respectively. `CC(C)C[C@H](NC(=O)[C@H](CC(C)C)NC(=O)[C@H](Cc1c[nH]cn1)NC(=O)CNC(=O)[C@@H](NC(=O)[C@H](C)NC(=O)[C@H](Cc1c[nH]c2ccccc12)NC(=O)[C@H](CCC(N)=O)NC(=O)C(N)Cc1ccccc1)C(C)C)C(N)=O` (stereo in doubt) [listing 3 of 3 here]: in assay [2], affinity was put at a Ki of 6.3 nM.

Usually EC50 stands for the concentration that produces a half-maximal response. A lower EC50 goes with greater potency. By Ki is commonly meant a dissociation constant, usually derived from enzyme kinetics or from competition with a known ligand. Higher therefore signals lower affinity.
